In ChEMBL document CHEMBL1123950, “N-(Retinoyl)amino acids. Synthesis and chemopreventive activity in vitro” (1988) one finds Culture and EC50 data, which are given here for one compound.

SMILES strings stand for the structures. pEC50: −log10 of the molar value.

Assay [1] has as its system Cricetinae gen. sp. The assay can be described thus: Cultures with severe degree of squamous metaplasia at a conc of 10e-8 M. The class given is functional, Cricetulus griseus. Summed up: (§1)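 Tracheas from 29-31-day-old hamsters fed a vitamin A free diet; cultured in serum-free CMRL 1066 (insulin 1.0 μg/mL, hydrocortisone hemisuccinate 0.1 μg/mL, glutamine 2 mM, Garamycin 50 μg/mL), 50% O2/45% N2/5% CO2, rocked, 36 °C. Retinoid-free 3 days, then retinoid in DMSO (final 0.1%) for 7 days; medium and gas changed three times. Formalin-fixed day 10; squamous metaplasia graded: mild 2-10%, marked 10-40%, severe >40%.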

Assay [2] deals with Cricetinae gen. sp. In words: Cultures with marked degree of squamous metaplasia at a conc of 10e-8 M. The assay is classed as functional, Cricetulus griseus. The gist of the method:
as §1

Assay [3] has as its system Cricetinae gen. sp. The assay can be described thus: Cultures with severe degree of squamous metaplasia at a conc of 10e-10 M. The class given is functional, Cricetulus griseus. Summed up:
as §1

Assay [4] has as its system Cricetinae gen. sp. The assay can be described thus: Reversal of keratinization in vitamin A deficient hamster trachea culture at a conc of 10e-8 M. The class given is functional, Cricetulus griseus. The following applies: read-out: ED50 (the source's name). The gist of the method:
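Tracheas from 29-31-day-old hamsters kept on a vitamin A free diet, cultured in serum-free CMRL 1066 (insulin 1.0 μg/mL, hydrocortisone hemisuccinate 0.1 μg/mL, glutamine 2 mM, Garamycin 50 μg/mL), 50% O2/45% N2/5% CO2, rocked at 36 °C. Retinoid-free for 3 days, then retinoid in DMSO (0.1% final) for 7 days. Fixed in formalin; squamous metaplasia graded mild 2-10%, marked 10-40%, severe >40%.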

For assay [5], the system named is Cricetinae gen. sp. The assay can be described thus: Cultures with marked degree of squamous metaplasia at a conc of 10e-9 M. The assay is classed as functional, Cricetulus griseus. Summed up: as §1
Assay [6] relates to Cricetinae gen. sp. The assay can be described thus: Cultures with mild degree of squamous metaplasia at a conc of 10e-9 M. The class given is functional, Cricetulus griseus. Summed up: as §1
Assay [7] deals with Cricetinae gen. sp. The assay can be described thus: Cultures with severe degree of squamous metaplasia at a conc of 10e-9 M. The class given is functional, Cricetulus griseus. Summed up: as §1
For assay [8], the system named is Cricetinae gen. sp. In words: Cultures with minimal degree of squamous metaplasia at a conc of 10e-9 M. The class given is functional, Cricetulus griseus. The gist of the method: as §1
The subject of assay [9] is Cricetinae gen. sp. In words: Cultures with mild degree of squamous metaplasia at a conc of 10e-10 M. The assay is classed as functional, Cricetulus griseus. The gist of the method: as §1
Assay [10] has as its system Cricetinae gen. sp. The assay can be described thus: Cultures with minimal degree of squamous metaplasia at a conc of 10e-11 M. The assay is classed as functional, Cricetulus griseus. Summed up:
as §1

Assay [11] concerns Cricetinae gen. sp. The assay can be described thus: Cultures with marked degree of squamous metaplasia at a conc of 10e-11 M. The class given is functional. Summed up:
as §1

Assay [12] deals with Cricetinae gen. sp. In words: Cultures with minimal degree of squamous metaplasia at a conc of 10e-8 M. The assay is classed as functional, Cricetulus griseus. Summed up:
as §1

Assay [13] concerns Cricetinae gen. sp. The assay can be described thus: Cultures with mild degree of squamous metaplasia at a conc of 10e-8 M. The class given is functional, Cricetulus griseus. Summed up: as §1
Assay [14] relates to Cricetinae gen. sp. The assay can be described thus: Cultures with no evidence of squamous metaplasia at a conc of 10e-8. The assay is classed as functional, Cricetulus griseus. Summed up: as §1
For assay [15], the system named is Cricetinae gen. sp. The assay can be described thus: Cultures with no evidence of squamous metaplasia at a conc of 10e-9 M. The assay is classed as functional, Cricetulus griseus. Summed up:
as §1

Assay [16] deals with Cricetinae gen. sp. The assay can be described thus: Cultures with no evidence of squamous metaplasia at a conc of 10e-10 M. The class given is functional, Cricetulus griseus. Summed up: as §1
The test system of assay [17] is Cricetinae gen. sp. The assay can be described thus: Cultures with no evidence of squamous metaplasia at a conc of 10e-11 M. The class given is functional, Cricetulus griseus. Summed up:
as §1

The test system of assay [18] is Cricetinae gen. sp. In words: Cultures with marked degree of squamous metaplasia at a conc of 10e-10 M. The class given is functional, Cricetulus griseus. The gist of the method: as §1
Assay [19] has as its system Cricetinae gen. sp. The assay can be described thus: Cultures with severe degree of squamous metaplasia at a conc of 10e-11 M. The assay is classed as functional, Cricetulus griseus. The gist of the method: as §1
For assay [20], the system named is Cricetinae gen. sp. The assay can be described thus: Cultures with minimal degree of squamous metaplasia at a conc of 10e-10 M. The class given is functional, Cricetulus griseus. Summed up: as §1
The test system of assay [21] is Cricetinae gen. sp. In words: Cultures with mild degree of squamous metaplasia at a conc of 10e-11 M. The class given is functional, Cricetulus griseus. Summed up: as §1

For `CC1=C(/C=C/C(C)=C/C=C/C(C)=C/C(=O)NC(C)C(=O)O)C(C)(C)CCC1` (stereo unspecified), the Culture with Cricetinae gen. sp. [1] is 0%; in the assay on Cricetinae gen. sp. [2], 0%; in the assay with Cricetinae gen. sp. [3], 14%; in the assay on Cricetinae gen. sp. [5], 0%; in the assay with Cricetinae gen. sp. [6] it was 14%; with Cricetinae gen. sp. [7], 14%. In addition, the Culture with Cricetinae gen. sp. [8] is given as 0%; in the assay with Cricetinae gen. sp. [9], 14%; in the assay on Cricetinae gen. sp. [10], 0%; in the assay with Cricetinae gen. sp. [11], 57%; with Cricetinae gen. sp. [12], 0%; with Cricetinae gen. sp. [13], 0%. Moreover, the Culture with Cricetinae gen. sp. [14] was 100%; in the assay with Cricetinae gen. sp. [15], 72%; with Cricetinae gen. sp. [16], 14%; in the assay on Cricetinae gen. sp. [17], 0%; in the assay on Cricetinae gen. sp. [18], 58%; in the assay with Cricetinae gen. sp. [19], 14%. The Culture in the assay with Cricetinae gen. sp. [20] is given as 0%; with Cricetinae gen. sp. [21] it was 29%. Moreover, in the assay on Cricetinae gen. sp. [4], the pEC50 is 9.40.
